Source: ChEMBL document CHEMBL5058577, “EUbOPEN Chemogenomics Library 2 (Multiplex)” (2022)

Test system: U2OS
Test: Multiplex assay against U2OS
Type: toxicity, cell-based
Settings: human
In short: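 Per cents of healthy-nucleus cells form the tubulin, mitochondrial-mass and membrane-permeability phenotype values. Live cells were stained at seeding with Hoechst33342, BioTracker Green Microtubule Cytoskeleton Dye, MitoTracker Red and Annexin V Alexa Fluor 680. After compound addition they were imaged on a CQ1 microscope at 37°C and 5% CO2, and CellPathfinder machine-learning gating split them into Hoechst high-intensity objects or normal cells, normal cells into healthy, pyknosed or fragmented nuclei, and pyknosed cells into mitotic or apoptotic.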

[1] = 12 h, 1 µM, compound concentration 1 uM, replicate 1
[2] = 12 h, 1 µM, compound concentration 1 uM, replicate 2
[3] = 12 h, 10 µM, compound concentration 10 uM, replicate 1
[4] = 12 h, 10 µM, compound concentration 10 uM, replicate 2
[5] = 24 h, 1 µM, compound concentration 1 uM, replicate 1
[6] = 24 h, 1 µM, compound concentration 1 uM, replicate 2
[7] = 24 h, 10 µM, compound concentration 10 uM, replicate 1
[8] = 24 h, 10 µM, compound concentration 10 uM, replicate 2
[9] = 48 h, 1 µM, compound concentration 1 uM, replicate 1
[10] = 48 h, 1 µM, compound concentration 1 uM, replicate 2
[11] = 48 h, 10 µM, compound concentration 10 uM, replicate 1
[12] = 48 h, 10 µM, compound concentration 10 uM, replicate 2

COc1cc2nc(N3CCN(C(=O)c4ccco4)CC3)nc(N)c2cc1OC.Cl [PRAZOSIN HYDROCHLORIDE]
Population Apoptotic (%) [1]: 88% | Population Fragmented Nuclei (%) [1]: 21% | Population Healthy Nuclei (%) [1]: 70% | Population Hoechst High Intensity Objects (%) [1]: 2% | Population Membrane Permeable-Phenotype (%) [1]: 4% | Population Mitochondria Different-Phenotype (%) [1]: 2% | Population Mitotic Cells (%) [1]: 11% | Population Normal (%) [1]: 97% | Population Pyknosed Nuclei (%) [1]: 7% | Population Tubulin-Different-Phenotype (%) [1]: 1% | Total Cell Count [1]: 235 | Population Apoptotic (%) [2]: 94% | Population Fragmented Nuclei (%) [2]: 18% | Population Healthy Nuclei (%) [2]: 69% | Population Hoechst High Intensity Objects (%) [2]: 1% | Population Membrane Permeable-Phenotype (%) [2]: 5% | Population Mitochondria Different-Phenotype (%) [2]: 7% | Population Mitotic Cells (%) [2]: 5% | Population Normal (%) [2]: 98% | Population Pyknosed Nuclei (%) [2]: 12% | Population Tubulin-Different-Phenotype (%) [2]: 8% | Total Cell Count [2]: 159 | Population Apoptotic (%) [3]: 86% | Population Fragmented Nuclei (%) [3]: 25% | Population Healthy Nuclei (%) [3]: 67% | Population Hoechst High Intensity Objects (%) [3]: 3% | Population Membrane Permeable-Phenotype (%) [3]: 12% | Population Mitochondria Different-Phenotype (%) [3]: 2% | Population Mitotic Cells (%) [3]: 13% | Population Normal (%) [3]: 96% | Population Pyknosed Nuclei (%) [3]: 7% | Population Tubulin-Different-Phenotype (%) [3]: 6% | Total Cell Count [3]: 216 | Population Apoptotic (%) [4]: 72% | Population Fragmented Nuclei (%) [4]: 15% | Population Healthy Nuclei (%) [4]: 74% | Population Hoechst High Intensity Objects (%) [4]: 0% | Population Membrane Permeable-Phenotype (%) [4]: 4% | Population Mitochondria Different-Phenotype (%) [4]: 5% | Population Mitotic Cells (%) [4]: 27% | Population Normal (%) [4]: 99% | Population Pyknosed Nuclei (%) [4]: 9% | Population Tubulin-Different-Phenotype (%) [4]: 7% | Total Cell Count [4]: 114 | Population Apoptotic (%) [5]: 95% | Population Fragmented Nuclei (%) [5]: 22% | Population Healthy Nuclei (%) [5]: 69% | Population Hoechst High Intensity Objects (%) [5]: 1% | Population Membrane Permeable-Phenotype (%) [5]: 8% | Population Mitochondria Different-Phenotype (%) [5]: 2% | Population Mitotic Cells (%) [5]: 4% | Population Normal (%) [5]: 98% | Population Pyknosed Nuclei (%) [5]: 7% | Population Tubulin-Different-Phenotype (%) [5]: 4% | Total Cell Count [5]: 273 | Population Apoptotic (%) [6]: 100% | Population Fragmented Nuclei (%) [6]: 15% | Population Healthy Nuclei (%) [6]: 74% | Population Hoechst High Intensity Objects (%) [6]: 0% | Population Membrane Permeable-Phenotype (%) [6]: 10% | Population Mitochondria Different-Phenotype (%) [6]: 5% | Population Mitotic Cells (%) [6]: 0% | Population Normal (%) [6]: 100% | Population Pyknosed Nuclei (%) [6]: 10% | Population Tubulin-Different-Phenotype (%) [6]: 9% | Total Cell Count [6]: 188 | Population Apoptotic (%) [7]: 78% | Population Fragmented Nuclei (%) [7]: 23% | Population Healthy Nuclei (%) [7]: 68% | Population Hoechst High Intensity Objects (%) [7]: 2% | Population Membrane Permeable-Phenotype (%) [7]: 8% | Population Mitochondria Different-Phenotype (%) [7]: 6% | Population Mitotic Cells (%) [7]: 21% | Population Normal (%) [7]: 97% | Population Pyknosed Nuclei (%) [7]: 7% | Population Tubulin-Different-Phenotype (%) [7]: 6% | Total Cell Count [7]: 244 | Population Apoptotic (%) [8]: 85% | Population Fragmented Nuclei (%) [8]: 13% | Population Healthy Nuclei (%) [8]: 71% | Population Hoechst High Intensity Objects (%) [8]: 1% | Population Membrane Permeable-Phenotype (%) [8]: 7% | Population Mitochondria Different-Phenotype (%) [8]: 5% | Population Mitotic Cells (%) [8]: 14% | Population Normal (%) [8]: 98% | Population Pyknosed Nuclei (%) [8]: 15% | Population Tubulin-Different-Phenotype (%) [8]: 4% | Total Cell Count [8]: 138 | Population Apoptotic (%) [9]: 94% | Population Fragmented Nuclei (%) [9]: 16% | Population Healthy Nuclei (%) [9]: 74% | Population Hoechst High Intensity Objects (%) [9]: 2% | Population Membrane Permeable-Phenotype (%) [9]: 6% | Population Mitochondria Different-Phenotype (%) [9]: 2% | Population Mitotic Cells (%) [9]: 5% | Population Normal (%) [9]: 97% | Population Pyknosed Nuclei (%) [9]: 9% | Population Tubulin-Different-Phenotype (%) [9]: 2% | Total Cell Count [9]: 388 | Population Apoptotic (%) [10]: 100% | Population Fragmented Nuclei (%) [10]: 15% | Population Healthy Nuclei (%) [10]: 77% | Population Hoechst High Intensity Objects (%) [10]: 1% | Population Membrane Permeable-Phenotype (%) [10]: 7% | Population Mitochondria Different-Phenotype (%) [10]: 7% | Population Mitotic Cells (%) [10]: 0% | Population Normal (%) [10]: 98% | Population Pyknosed Nuclei (%) [10]: 7% | Population Tubulin-Different-Phenotype (%) [10]: 5% | Total Cell Count [10]: 266 | Population Apoptotic (%) [11]: 96% | Population Fragmented Nuclei (%) [11]: 20% | Population Healthy Nuclei (%) [11]: 71% | Population Hoechst High Intensity Objects (%) [11]: 1% | Population Membrane Permeable-Phenotype (%) [11]: 5% | Population Mitochondria Different-Phenotype (%) [11]: 2% | Population Mitotic Cells (%) [11]: 3% | Population Normal (%) [11]: 98% | Population Pyknosed Nuclei (%) [11]: 8% | Population Tubulin-Different-Phenotype (%) [11]: 3% | Total Cell Count [11]: 341 | Population Apoptotic (%) [12]: 94% | Population Fragmented Nuclei (%) [12]: 15% | Population Healthy Nuclei (%) [12]: 76% | Population Hoechst High Intensity Objects (%) [12]: 2% | Population Mitochondria Different-Phenotype (%) [12]: 6% | Population Mitotic Cells (%) [12]: 5% | Population Normal (%) [12]: 97% | Total Cell Count [12]: 208

CN1CCN2c3ccccc3Cc3ccccc3C2C1.Cl (configuration not stated) [MIANSERIN HYDROCHLORIDE]
Population Apoptotic (%) [1]: 91% | Population Fragmented Nuclei (%) [1]: 35% | Population Healthy Nuclei (%) [1]: 56% | Population Hoechst High Intensity Objects (%) [1]: 3% | Population Membrane Permeable-Phenotype (%) [1]: 7% | Population Mitochondria Different-Phenotype (%) [1]: 4% | Population Mitotic Cells (%) [1]: 8% | Population Normal (%) [1]: 96% | Population Pyknosed Nuclei (%) [1]: 7% | Population Tubulin-Different-Phenotype (%) [1]: 5% | Total Cell Count [1]: 162 | Population Apoptotic (%) [2]: 83% | Population Fragmented Nuclei (%) [2]: 16% | Population Healthy Nuclei (%) [2]: 77% | Population Hoechst High Intensity Objects (%) [2]: 1% | Population Membrane Permeable-Phenotype (%) [2]: 3% | Population Mitochondria Different-Phenotype (%) [2]: 3% | Population Mitotic Cells (%) [2]: 16% | Population Normal (%) [2]: 98% | Population Pyknosed Nuclei (%) [2]: 5% | Population Tubulin-Different-Phenotype (%) [2]: 2% | Total Cell Count [2]: 109 | Population Apoptotic (%) [3]: 78% | Population Fragmented Nuclei (%) [3]: 23% | Population Healthy Nuclei (%) [3]: 68% | Population Hoechst High Intensity Objects (%) [3]: 2% | Population Membrane Permeable-Phenotype (%) [3]: 7% | Population Mitochondria Different-Phenotype (%) [3]: 3% | Population Mitotic Cells (%) [3]: 21% | Population Normal (%) [3]: 97% | Population Pyknosed Nuclei (%) [3]: 8% | Population Tubulin-Different-Phenotype (%) [3]: 4% | Total Cell Count [3]: 277 | Population Apoptotic (%) [4]: 86% | Population Fragmented Nuclei (%) [4]: 12% | Population Healthy Nuclei (%) [4]: 77% | Population Hoechst High Intensity Objects (%) [4]: 1% | Population Membrane Permeable-Phenotype (%) [4]: 1% | Population Mitochondria Different-Phenotype (%) [4]: 2% | Population Mitotic Cells (%) [4]: 13% | Population Normal (%) [4]: 98% | Population Pyknosed Nuclei (%) [4]: 10% | Population Tubulin-Different-Phenotype (%) [4]: 0% | Total Cell Count [4]: 152 | Population Apoptotic (%) [5]: 88% | Population Fragmented Nuclei (%) [5]: 34% | Population Healthy Nuclei (%) [5]: 56% | Population Hoechst High Intensity Objects (%) [5]: 1% | Population Membrane Permeable-Phenotype (%) [5]: 6% | Population Mitochondria Different-Phenotype (%) [5]: 1% | Population Mitotic Cells (%) [5]: 11% | Population Normal (%) [5]: 98% | Population Pyknosed Nuclei (%) [5]: 8% | Population Tubulin-Different-Phenotype (%) [5]: 4% | Total Cell Count [5]: 197 | Population Apoptotic (%) [6]: 75% | Population Fragmented Nuclei (%) [6]: 23% | Population Healthy Nuclei (%) [6]: 70% | Population Hoechst High Intensity Objects (%) [6]: 2% | Population Membrane Permeable-Phenotype (%) [6]: 4% | Population Mitochondria Different-Phenotype (%) [6]: 3% | Population Mitotic Cells (%) [6]: 25% | Population Normal (%) [6]: 97% | Population Pyknosed Nuclei (%) [6]: 5% | Population Tubulin-Different-Phenotype (%) [6]: 3% | Total Cell Count [6]: 142 | Population Apoptotic (%) [7]: 69% | Population Fragmented Nuclei (%) [7]: 21% | Population Healthy Nuclei (%) [7]: 68% | Population Hoechst High Intensity Objects (%) [7]: 1% | Population Membrane Permeable-Phenotype (%) [7]: 9% | Population Mitochondria Different-Phenotype (%) [7]: 2% | Population Mitotic Cells (%) [7]: 30% | Population Normal (%) [7]: 98% | Population Pyknosed Nuclei (%) [7]: 10% | Population Tubulin-Different-Phenotype (%) [7]: 2% | Total Cell Count [7]: 319 | Population Apoptotic (%) [8]: 93% | Population Fragmented Nuclei (%) [8]: 13% | Population Healthy Nuclei (%) [8]: 77% | Population Hoechst High Intensity Objects (%) [8]: 2% | Population Membrane Permeable-Phenotype (%) [8]: 7% | Population Mitochondria Different-Phenotype (%) [8]: 3% | Population Mitotic Cells (%) [8]: 6% | Population Normal (%) [8]: 97% | Population Pyknosed Nuclei (%) [8]: 8% | Total Cell Count [8]: 183 | Population Apoptotic (%) [9]: 78% | Population Fragmented Nuclei (%) [9]: 28% | Population Healthy Nuclei (%) [9]: 65% | Population Hoechst High Intensity Objects (%) [9]: 2% | Population Membrane Permeable-Phenotype (%) [9]: 5% | Population Mitochondria Different-Phenotype (%) [9]: 2% | Population Mitotic Cells (%) [9]: 21% | Population Normal (%) [9]: 97% | Population Pyknosed Nuclei (%) [9]: 5% | Population Tubulin-Different-Phenotype (%) [9]: 4% | Total Cell Count [9]: 269 | Population Fragmented Nuclei (%) [10]: 19% | Population Healthy Nuclei (%) [10]: 71% | Population Hoechst High Intensity Objects (%) [10]: 1% | Population Membrane Permeable-Phenotype (%) [10]: 4% | Population Mitochondria Different-Phenotype (%) [10]: 3% | Population Normal (%) [10]: 98% | Population Pyknosed Nuclei (%) [10]: 9% | Population Tubulin-Different-Phenotype (%) [10]: 2% | Total Cell Count [10]: 206 | Population Apoptotic (%) [11]: 91% | Population Fragmented Nuclei (%) [11]: 18% | Population Healthy Nuclei (%) [11]: 71% | Population Hoechst High Intensity Objects (%) [11]: 4% | Population Membrane Permeable-Phenotype (%) [11]: 4% | Population Mitochondria Different-Phenotype (%) [11]: 2% | Population Mitotic Cells (%) [11]: 8% | Population Normal (%) [11]: 95% | Population Pyknosed Nuclei (%) [11]: 9% | Population Tubulin-Different-Phenotype (%) [11]: 1% | Total Cell Count [11]: 397 | Population Apoptotic (%) [12]: 87% | Population Fragmented Nuclei (%) [12]: 15% | Population Healthy Nuclei (%) [12]: 73% | Population Hoechst High Intensity Objects (%) [12]: 2% | Population Mitochondria Different-Phenotype (%) [12]: 3% | Population Mitotic Cells (%) [12]: 12% | Population Normal (%) [12]: 97% | Population Pyknosed Nuclei (%) [12]: 11% | Population Tubulin-Different-Phenotype (%) [12]: 2% | Total Cell Count [12]: 285
